Results taken from paper PMC8520054 (Asian Journal of Pharmaceutical Sciences, 2021).

Tests used:
[1] = tested on: adjuvant-induced arthritis (AIA) rat model; test: In vivo therapeutic efficacy in adjuvant-induced arthritis; parameters: species or system SD rats; conditions: AIA rats, i.v. 0.75 mg/kg peptide every day for one week, n = 7, vs PBS
Outline: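 Adjuvant arthritis was induced in male SD rats by s.c. CFA into the paws on Day 1 and was largely established by Day 10. Groups of n = 7, plus healthy controls, received daily i.v. PBS, free peptide or nanoparticles (0.75 mg/kg peptide) for one week. Body weight, paw thickness and joint score were recorded daily. Each paw was graded 0–4 for erythema/swelling, giving a maximum of 16 per rat. Values are mean ± SD; groups were compared by Student's t-test.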

[2] = tested on: Th17 (CD4+IL-17+) and Treg (CD4+Foxp3+) cells; test: Flow cytometry of Th17 and Treg cells in draining lymph nodes of AIA rats; type: in vivo, SD rats; conditions: Day 24, n = 7
Outline: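 Arthritis induced in SD rats on Day 1 by subcutaneous paw injection of 50 µl CFA (10 mg/ml Mycobacterium tuberculosis). Groups (n = 7) given i.v. PBS, free peptide or peptide-loaded nanoparticles (0.75 mg/kg peptide) daily for one week; healthy rats as normal control. On Day 24, popliteal draining lymph nodes sieved (300-mesh) to single cells; CD4+IL-17+ and CD4+Foxp3+ subsets by flow cytometry; mean ± SD.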

[3] = tested on: ankle joints of AIA rats; test: Joint histology; type: in vivo, SD rats; conditions: i.v. 0.75 mg/kg peptide every day for one week
Outline: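 CFA-induced arthritic SD rats received daily i.v. PBS, free peptide or nanoparticles (0.75 mg/kg peptide) for one week; healthy rats served as controls. Rats were sacrificed after 14 d. Ankle joints were fixed in 4% paraformaldehyde for 3 d, decalcified in 15% EDTA-2Na and sectioned. Sections were stained with HE, or immunostained with IL-17A and MPO antibodies plus secondary antibodies. n = 7.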

[4] = Biocompatibility in AIA rats: blood cell counts and body weight; type: in vivo, SD rats; conditions: compared to the normal group, n = 7
[5] = tested on: TNF-α, IL-1β, IL-6, IL-17A in joint homogenates; test: Inflammatory cytokines in joint homogenates of AIA rats; type: in vivo, SD rats; conditions: ELISA, i.v. 0.75 mg/kg peptide every day for one week, n = 7
Outline: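 SD rats made arthritic on Day 1 by 50 µl CFA (10 mg/ml M. tuberculosis) injected s.c. into paws. Arthritic rats (n = 7/group) then dosed i.v. daily for one week with PBS, free peptide or nanoparticle formulation at 0.75 mg/kg peptide; untreated healthy rats as reference. After 14 d, joint tissues cut up and homogenised; TNF-α, IL-1β, IL-6, IL-17A quantified by ELISA; mean ± SD.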

With AMVSEFLKQAWFIENEEQEYVQTVK [Ac2–26] the paw thickness [1] was “limited reduction of the paw thickness”, the “proportion of Treg cells in draining lymph nodes” value [2] was “unable to increase the proportion of Treg” and the “expression of IL-17A in joint tissues (immunohistochemistry)” value [3] was “clearly visible”. The “expression of MPO in joint tissues (immunohistochemistry)” value [3] was “slightly attenuate the expression of MPO”, the “pathological condition of ankle joints (HE staining)” value ([3]; n = 7) was “extensive inflammation infiltration, tissue damage and cartilage destruction” and the “count of platelets (PLT)” value [4] was “no significant difference”. For the same sequence, the “count of white blood cells (WBC)” value [4] was “no significant difference”, the “expression of IL-1β in joint homogenates” value [5] was “unable to effectively decrease the inflammatory level” and the “expression of IL-6 in joint homogenates” value [5] was “unable to effectively decrease the inflammatory level”. The “expression of IL-17A in joint homogenates” value [5] was “unable to effectively decrease the inflammatory level” and the “expression of TNF-α in joint homogenates” value [5] was “unable to effectively decrease the inflammatory level”.
